From ChEMBL document CHEMBL1125042, “Hypolipidemic activity of rifamycin derivatives” (J Med Chem, 1990)
In brackets after ≈: the same amount, converted by molar mass.

How the values were obtained:
Rattus norvegicus [1] = test: Tested for hypolipidemic activity in male rats, cholesterol was determined in serum at 10 mg/kg; type: functional
How it was run: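 Groups of eight male Wistar rats (200–230 g) dosed orally in PEG 400, either daily for 7 days (killed 24 h after the last dose) or for 4 days with a second dose on day 4 (killed 16 h later). Fasted 16 h. Paired sera pooled, lipoproteins separated by ultracentrifugation (1.006 and 1.040 g/cm³), HDL taken as the infranatant. Cholesterol measured enzymatically; % vs vehicle, mean ± SEM of four pools.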

Rattus norvegicus [2] = test: Hypolipidemic activity was determined in male rats, and high-density lipoprotein level was determined at 10 mg/kg; type: functional
How it was run: (§1)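 Male Wistar rats (200–230 g), eight per group, were dosed orally in PEG 400 at 8 a.m. for 4 days, plus a second dose at 4 p.m. on day 4. Rats were fasted 16 h and killed 16 h after the last dose. Sera from pairs of rats were pooled. LDL (up to 1.040 g/cm³) was separated by ultracentrifugation and the HDL infranatant taken. Cholesterol was measured enzymatically. Results are % versus vehicle control, mean ± SEM of four pools, Student's t test.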

Rattus norvegicus [3] = test: Hypolipidemic activity was determined in male rats, and low-density lipoprotein level was determined at 10 mg/kg; type: functional; how it was run: as §1
Staphylococcus aureus = test: Antibacterial activity against Staphylococcus aureus 10B; type: functional
How it was run: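 Agar dilution on DST agar with 2-fold drug dilutions. Inoculum of 10⁴ viable S. aureus 10B was taken from liquid-nitrogen stock, thawed 30 min and not subcultured. It was applied by multipoint replicator and incubated overnight at 37 °C. MIC is the lowest concentration inhibiting growth relative to control cultures.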

[4] = Inhibitory activity against RNA polymerase was determined; parameters: species or system Escherichia coli
How it was run: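 E. coli DNA-dependent RNA polymerase inhibition measured in vitro on ether-extracted, permeabilized E. coli cells.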

COC1/C=C/OC2(C)Oc3c(C)c(O)c4c(O)c(c(N5CCN(Cc6c(C)cc(C)cc6C)CC5)c(O)c4c3C2=O)NC(=O)/C(C)=C\C=C\C(C)C(OC(C)=O)C(C)C(OC(C)=O)C(C)C(OC(C)=O)C1C (centres undefined)
Activity (Rattus norvegicus [1]): -24% | Activity (Rattus norvegicus [2]): -24% | Activity (Rattus norvegicus [3]): -19% | MIC (Staphylococcus aureus): 4 µg/mL (≈ 4.01 µM)

CC(=O)OC1C(C)C2/C=C/OC3(C)Oc4c(C)c(O)c5c(O)c(c(N6CCN(Cc7c(C)cc(C)cc7C)CC6)c(O)c5c4C3=O)NC(=O)/C(C)=C\C=C\C(C)C(O)C(C)C(O2)C1C (centres undefined)
Activity (Rattus norvegicus [1]): 0% | Activity (Rattus norvegicus [2]): -4% | Activity (Rattus norvegicus [3]): -9% | IC50 [4]: > 100 µg/mL | MIC (Staphylococcus aureus): > 128 µg/mL

COC1/C=C/OC2(C)Oc3c(C)c(O)c4c(O)c(c(N5CCN(Cc6c(C)cc(C)cc6C)CC5)c(O)c4c3C2=O)NC(=O)C(C)CCCC(C)C(O)C(C)C(O)C(C)C(OC(C)=O)C1C (centres undefined)
Activity (Rattus norvegicus [1]): -40% | Activity (Rattus norvegicus [2]): -36% | Activity (Rattus norvegicus [3]): -59% | IC50 [4]: 6.5 µg/mL (≈ 7.08 µM) | MIC (Staphylococcus aureus): 0.2 µg/mL (≈ 0.218 µM)
